Mdm2-MdmX inh: inhibitors of human Mdm2/MdmX interaction; O15151+Q00987; SaOS-2 split-luciferase Mdm2/MdmX complementation, luminescence; inhibition, % at 8 µM; 3% of 330,000 active; AID 485346;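 active means inhibition of at least 50% at 8 µM in the primary screen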
SKKanGAS inh: inhibitors of SKKanGAS S. pyogenes growth in kanamycin (SK-promoter or general growth effect) | BacTiter-Glo, 6 h | AID 1662 | inhibition, % at 7.5 µM | 1.3% of 300,000 active;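 active means mean replicate score, as percent of positive control median, at least 50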;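 further: strain carries kanamycin resistance gene driven by streptokinase promoter and grows in 40 µg/ml kanamycin; loss of luminescence reflects streptokinase promoter inhibition or plain growth inhibition; 0% = median of DMSO wells and 100% = positive control at its reference dose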
CSC inhib: blocks cancer stem cells | cancer stem cell-like cells viability, luminescence | inhibition, % at 7.5 µM | 1.1% of 300,000 active; in the data active means inhibition above about 75%; tested in HMLE shEcad cells
aSyn UTR inh: MLPCN primary screen, SNCA 5' untranslated region. alpha-synuclein 5'UTR reporter, inhibitor activity. inhibition, % (tested at 7.5 µM). 0.82% of 300,000 active. AID 1813; in the data active means inhibition above about 60%;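 further: H4 neuroglioblastoma cells stably carrying SNCA 5'UTR luciferase fusion; 0% = DMSO wells and 100% = positive control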
T cruzi repl: T. cruzi replication inhibition; T. cruzi beta-gal in NIH3T3, luminescence, 90 h; inhibition, % (no concentration beside the values); 1.4% of 300,000 active; AID 1885;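 active means mean inhibition across valid replicates above about 55%, limit read from the data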;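 further: signal also drops with host cell toxicity which is not excluded here; 0% = plate median of DMSO wells and 100% = zero luminescence signal; higher percent means less beta-gal luminescence so fewer parasites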
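System: NIH/3T3 fibroblasts plus reporter T. cruzi. Medium: DMEM plus 2% FBS. Probe or stimulus: 5000 reporter trypomastigotes per well. Compound: single 50 nL compound addition per well in DMSO. Incubation: co-culture of at least 90 h after 3 h attachment. Detection: GalScreen β-gal luminescence, detergent lysis, 60 min. Evaluation: parasite load inhibition, %.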
* marks the source's active call; other numbers are inactive results; ? = inconclusive; nt = no result shown. Rows were chosen to be rich in hits. Some 5.4% of all compounds tested hit in one or more screens of this group.

SMILES | Mdm2-MdmX inh | SKKanGAS inh | CSC inhib | aSyn UTR inh | T cruzi repl
Cc1nc(NC(=O)C23CC4CC(CC(C4)C2)C3)sc1Cc1ccc2c(c1)OCO2 | -32.3 | 5.3 | 70.6 | -183.7 | 65.3*
CCOC(=O)c1cc(-c2cccc([N+](=O)[O-])c2)n[nH]1 | -3.7 | -7.2 | 1.6 | -16.6 | 1.4
Cn1nnc(NC(=O)COc2ccc(C3CCCCC3)cc2)n1 | 5.0 | -0.9 | -1.6 | -2.3 | -11.5
COc1ccc(O)c(C2=Nc3ccccc3N=C(c3cccs3)C2)c1 | 9.2 | 59.9* | 50.9 | 5.7 | 6.3
CCCSC(=S)c1c(C)[nH]n(-c2ccccc2)c1=O | 38.7 | 88.8* | 64.5 | -14.3 | -39.9
O=C(CCCN1C(=O)/C(=C/c2ccc3c(c2)OCO3)SC1=S)Nc1cccc(C(=O)O)c1 | 42.6 | 25.1 | -12.4 | 72.9* | -16.5
O=C(NCCCc1ccccc1)c1cc(COc2ccc(F)cc2Cl)on1 | 1.7 | -1.9 | 1.7 | 13.9 | 22.3
c1ccc(OCc2nc3c4c(ncn3n2)-c2ccccc2CC42CCCC2)cc1 | 9.9 | 52.2* | 19.8 | 9.1 | 39.4
NC1=C(Br)C(=O)c2ccccc2C1=O | 43.3 | 17.4 | 58.6 | 65.4* | -5.5
COC(=O)c1ccccc1NCc1cc(=O)oc2cc(O)c(O)cc12 | 35.7 | 19.6 | 92.3* | -5.3 | -14.8
NC(=O)c1sc(-c2ccsc2)cc1NS(=O)(=O)c1ccc(C(F)(F)F)cc1 | 13.4 | 11.0 | 79.0* | -23.9 | -21.6
CC(C)C(NC(=O)C(Cc1ccccc1)NC(=O)OCc1ccccc1)C(=O)O (configuration not stated) | 10.1 | -0.1 | 7.0 | 15.8 | -5.9
CC(=O)N1C2CCCCC2S[C@H]2CCCCC21 (some centres not stated) | -5.5 | -5.4 | 7.4 | 20.3 | -13.1
CCOc1ccc2ccccc2c1C(=O)N[C@@H]1C(=O)N2[C@@H]1SC(C)(C)[C@@H]2C(=O)O | -24.1 | 16.8 | -3.2 | 2.3 | -13.3
Cc1cc(C(=O)OCC(=O)c2cccs2)ccc1[N+](=O)[O-] | 6.0 | nt | nt | nt | nt
Cc1ccc(C)c(Nc2nn3c(=O)c4ccc(C(=O)NCc5cccnc5)cc4nc3s2)c1 | 36.8 | 18.5 | 60.2 | -16.6 | -15.5
CC(C)(Oc1ccc(Cl)cc1)C(=O)NC1=NN(c2ccccc2)C(=O)C1 | 16.6 | 94.5* | 112.5* | 12.5 | -7.8
COc1ccc(CN2CCCC(N3CCN(c4cccc(Cl)c4)CC3)C2)cc1OC (configuration not stated) | 14.5 | 0.0 | -8.7 | -2.5 | 55.7*
COc1ccc(CN(C(=O)CSc2nnc(-c3ccccc3C)o2)c2ccc(F)cc2)cc1 | 3.4 | 5.8 | 8.6 | -3.5 | 16.4
c1ccc(-n2nnc3c(N4CCOCC4)ncnc32)cc1 | 9.1 | -7.2 | 3.6 | 75.0* | 12.1
Cc1ccccc1CN1C(=O)/C(=C\c2ccc(C(=O)NCCN3CCOCC3)cc2)Sc2ccccc21 | 45.1 | 14.5 | 26.0 | -3.4 | 3.5
CCOc1ccccc1NC(=O)C1CCN(S(C)(=O)=O)CC1 | -10.4 | 1.4 | -18.4 | 2.5 | -4.5
CN(C)CCNc1nc2sc3c(c2c(=O)n1-c1ccccc1)CCCCC3 | 10.2 | 5.2 | 75.1* | -7.3 | 39.9
O=C(CCC1CCCN(Cc2ccc3c(c2)CCO3)C1)NCc1ccc(F)c(F)c1 (configuration not stated) | 9.0 | 4.2 | -2.1 | 15.2 | 63.4*
Cc1sc2ncnc(N3CCN(CCOc4ccc(Cl)cc4)CC3)c2c1C | 6.6 | 1.5 | 83.1* | -40.1 | 58.9*
SMILES | Mdm2-MdmX inh | SKKanGAS inh | CSC inhib | aSyn UTR inh | T cruzi repl
O=C(COC(=O)CCC(=O)c1ccccc1)Nc1nnc(-c2ccccc2)o1 | 19.9 | 39.1 | 13.6 | 5.5 | -2.6
O=C1C(=O)N(CCCN2CCOCC2)C(c2ccc([N+](=O)[O-])cc2)/C1=C(/O)c1ccc2c(c1)OCO2 (configuration not stated) | 10.7 | 1.1 | -4.6 | -2.9 | 12.2
N#Cc1ccccc1Cn1cc(/C=N/Nc2ccc([N+](=O)[O-])cn2)c2ccccc21 | 28.2 | 12.1 | 17.2 | 6.5 | 64.4*
CC1(C(=O)OCC(=O)Nc2nnc(-c3ccccc3)o2)CC1(Cl)Cl (configuration not stated) | 27.4 | 73.2* | 10.6 | -5.8 | -2.4
COc1ccc(Nc2nc(NC(C)(C)C)nc(N3CCOCC3)n2)c(OC)c1 | 12.3 | 5.0 | -1.5 | -14.2 | 59.3*
CC1CC(C)CN(C(=O)c2nn(C)c3c2CS(=O)(=O)c2ccccc2-3)C1 (configuration not stated) | 8.2 | 1.8 | -8.0 | -6.9 | 2.8
CCN(CC(=O)NCc1cccs1)C(=O)/C=C/c1cccc(Cl)c1Cl | 19.2 | -13.1 | -3.8 | 1.7 | 0.3
O=C(c1cc(-c2ccccc2)nc2ccccc12)N1CCN(c2ccccc2O)CC1 | 24.0 | 66.8* | 3.5 | 2.1 | 17.7
CCC(C)NC(=S)Nc1ccc2nc(N3CCOCC3)cc(C)c2c1 (configuration not stated) | 2.5 | -1.3 | 30.1 | -8.6 | -14.6
Cc1ccc(C(=O)N2CCCC(CCC(=O)NCc3ccccc3F)C2)cn1 (configuration not stated) | 13.7 | ? | -5.6 | -11.5 | -8.7
CCc1ccc(/C=C2\SC(=S)N(CCC(=O)Nc3cc(C)on3)C2=O)cc1 | 25.8 | 4.4 | -6.5 | 68.8* | -15.7
O=C(Nc1cccc(S(=O)(=O)N2CCCCCC2)c1)C1CCC1 | 6.8 | -7.0 | nt | 9.4 | -4.3
Cc1ccc(NC2CCCN(C(=O)CCc3ccncc3)C2)cc1C (configuration not stated) | 29.6 | -5.7 | 4.4 | -7.2 | 62.7*
c1ccc(Nc2nc(-c3ccccc3)nc3ccccc23)cc1 | 24.4 | -3.7 | 48.9 | 1.1 | 27.5
Cc1cc(NC(=O)CCN2C(=O)/C(=C/c3ccccc3Cl)SC2=S)no1 | -2.0 | -4.1 | -2.1 | -20.5 | -20.0
O=C(NNc1ccc(-c2csnn2)cc1)c1ccccc1C(F)(F)F | 8.5 | 1.4 | 13.2 | -30.1 | 4.0
COc1ccc(C(=O)CSc2nc(-c3ccccn3)nc(C)c2Cl)cc1 | 17.9 | 87.6* | -10.0 | -39.9 | 7.3
CCC(=O)N1N=C(c2c(O)n(C)c(=O)n(C)c2=O)CC1c1ccccc1 (configuration not stated) | 34.4 | 75.1* | 8.5 | 8.4 | 5.0
Cc1c(Br)c(O)c(Br)c(O)c1/C=N/n1c(-c2ccccc2)n[nH]c1=S | 15.7 | 25.6 | 37.4 | 61.9* | 42.0
C/C(=N\Nc1cc(-c2ccccc2)nc(-c2ccc(Br)cc2)n1)c1cccc(N)c1 | 28.9 | nt | 45.6 | 2.0 | -7.5
COc1ccccc1C1CCCN1Cc1nc(-c2cc3c(cc2Cl)OCO3)oc1C (configuration not stated) | 22.1 | 13.8 | 0.1 | -0.4 | 42.0
Cc1ccc(S(=O)(=O)NC(=O)c2ccc(F)cc2)c(C)c1 | 14.9 | -1.3 | -9.4 | -2.5 | -3.9
O=C(O)c1ccc(Cl)c(S(=O)(=O)N(Cc2ccccc2)c2ccc(F)cc2)c1 | -4.6 | 15.7 | 95.7* | 9.1 | -1.6
N#CC1=C(N)OC(c2ccccc2)=C(C#N)C1c1ccc2c(c1)OCO2 (configuration not stated) | -18.2 | -2.0 | -10.9 | -12.0 | -14.7
CC1=NN(c2ccc(C)cc2)C(=O)/C1=C\C=C\c1ccccc1 | 41.5 | -10.4 | 78.0* | -50.5 | -8.6
SMILES | Mdm2-MdmX inh | SKKanGAS inh | CSC inhib | aSyn UTR inh | T cruzi repl
Cc1ccc(-c2nc(Nc3ccc(O)cc3)c3ccccc3n2)cc1 | 39.3 | 2.6 | 73.1 | -29.3 | 42.3
Cc1cccc(NC(=O)CCC(=O)N/N=C/c2ccc(O)cc2O)c1 | -13.9 | 10.3 | 79.3* | 6.5 | -8.5
CC1CCN(C(=O)COC(=O)c2c[nH]c3ccccc23)CC1 | -41.0 | nt | nt | nt | nt
CCC(=O)N(CCC(Cc1ccccc1)c1ccc2c(c1)OCO2)Cc1ccccc1F (configuration not stated) | 8.3 | 52.1* | 43.5 | -0.3 | 36.5
CC(=O)c1cc2c(cc1NC(=O)CN(C)S(=O)(=O)c1cccs1)OCO2 | -13.3 | nt | -0.3 | nt | nt
Cc1ccc(C(=O)NC(=S)Nc2cccc3nsnc23)cc1 | -18.3 | -0.9 | -0.7 | -100.5 | -11.9
